Test results: publication PMC4424118 (Nature structural & molecular biology, 2015)

Key:
Type in all cases: cell-based
[1] = molecular target: neuromedin B receptor (NMBR; also known as the BB1 bombesin receptor) (Homo sapiens, UniProt P28336); assay: TANGO β-arrestin recruitment assay, NMBR
[2] = molecular target: neuromedin B receptor (NMBR; BB1) (Homo sapiens, UniProt P28336); assay: calcium-release; conditions: BB1-expressing cells
[3] = molecular target: BB2 bombesin receptor (GRPR) (Homo sapiens, UniProt P30550); assay: TANGO β-arrestin recruitment assay, BB2
BB2 bombesin receptor = BB2 bombesin receptor (Homo sapiens, UniProt P30550); assay: calcium mobilization assay, BB2-expressing cells
Procedure, shortened: (§1)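 Cells were plated at 15,000/well on poly-L-lysine in DMEM with 500 ug/ml G-418 and 1% dialyzed FBS, then held overnight. Loading was with FLIPR Calcium 4 dye in HBSS/2.5 mM probenecid/20 mM HEPES, pH 7.4–7.8, for 45 min at 37°C plus 15 min at RT. Compounds (10 mM DMSO stocks) ran as 16-point 3-fold dilutions, final 10 μM–0.003 nM. Fluorescence was read 10 s before and 120 s after addition.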

BB3 bombesin receptor = molecular target: T1, BB3 bombesin receptor (Homo sapiens, UniProt P32247); assay: calcium mobilization assay, BB3-expressing cells
T1 sequence (P32247 1-399): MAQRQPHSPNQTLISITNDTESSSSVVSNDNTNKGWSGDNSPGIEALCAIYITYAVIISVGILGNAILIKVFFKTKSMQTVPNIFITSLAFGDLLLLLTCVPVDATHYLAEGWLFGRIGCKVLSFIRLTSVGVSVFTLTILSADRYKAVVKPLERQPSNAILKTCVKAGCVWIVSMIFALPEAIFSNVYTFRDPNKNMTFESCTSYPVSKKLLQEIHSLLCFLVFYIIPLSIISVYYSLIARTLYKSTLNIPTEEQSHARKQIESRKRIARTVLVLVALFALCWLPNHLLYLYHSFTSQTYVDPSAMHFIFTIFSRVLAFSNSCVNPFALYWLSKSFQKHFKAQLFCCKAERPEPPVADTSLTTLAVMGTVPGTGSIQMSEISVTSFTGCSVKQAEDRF
Procedure, shortened: as §1

UniProt P28336, sequence (P28336 whole entry): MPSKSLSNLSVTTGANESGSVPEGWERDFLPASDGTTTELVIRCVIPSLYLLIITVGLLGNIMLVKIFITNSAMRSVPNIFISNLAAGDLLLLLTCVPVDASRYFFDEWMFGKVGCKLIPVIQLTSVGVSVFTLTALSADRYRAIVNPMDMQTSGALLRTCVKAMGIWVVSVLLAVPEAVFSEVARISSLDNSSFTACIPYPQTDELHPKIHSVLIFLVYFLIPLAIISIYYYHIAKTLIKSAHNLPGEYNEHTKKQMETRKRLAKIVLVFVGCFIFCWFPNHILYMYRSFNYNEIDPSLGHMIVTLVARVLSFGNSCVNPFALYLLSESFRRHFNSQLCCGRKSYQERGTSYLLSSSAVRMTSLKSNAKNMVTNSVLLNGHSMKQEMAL
neuromedin B receptor (NMBR; BB1), sequence (P28336 whole entry): as above
BB2 bombesin receptor, sequence (P30550 whole entry): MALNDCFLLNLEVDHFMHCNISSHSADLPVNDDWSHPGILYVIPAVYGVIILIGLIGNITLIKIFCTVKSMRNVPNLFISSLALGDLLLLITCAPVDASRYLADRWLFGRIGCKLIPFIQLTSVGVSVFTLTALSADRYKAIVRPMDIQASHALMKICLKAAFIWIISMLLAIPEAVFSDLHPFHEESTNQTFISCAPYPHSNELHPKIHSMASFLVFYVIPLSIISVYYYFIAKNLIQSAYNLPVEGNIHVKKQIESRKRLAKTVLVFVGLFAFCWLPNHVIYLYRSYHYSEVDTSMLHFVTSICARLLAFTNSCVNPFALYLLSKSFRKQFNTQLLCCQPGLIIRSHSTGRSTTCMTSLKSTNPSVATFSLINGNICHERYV
BB2 bombesin receptor (GRPR), sequence (P30550 whole entry): as above

response of BB1 in the TANGO assay [1]: insensitive | calcium mobilization response [2]: did not stimulate a response | response of BB2 in the TANGO assay [3]: insensitive | calcium mobilization response (BB2 bombesin receptor): did not stimulate a response | calcium mobilization response (BB3 bombesin receptor): did stimulate a response
SMILES: CC(C)(C)NC(=O)[C@@H]1C[C@@H]2CCCC[C@@H]2CN1C[C@@H](O)[C@H](Cc1ccccc1)NC(=O)[C@H](CC(N)=O)NC(=O)c1ccc2ccccc2n1 [Saquinavir, saquinavir]
